Laboratory results published in the M2OR odorant receptor database.

Key:
Conditions in all cases: stereoisomer not certain
[1] = biological target: T1, UniProt Q8VGL0
T1 sequence (whole entry): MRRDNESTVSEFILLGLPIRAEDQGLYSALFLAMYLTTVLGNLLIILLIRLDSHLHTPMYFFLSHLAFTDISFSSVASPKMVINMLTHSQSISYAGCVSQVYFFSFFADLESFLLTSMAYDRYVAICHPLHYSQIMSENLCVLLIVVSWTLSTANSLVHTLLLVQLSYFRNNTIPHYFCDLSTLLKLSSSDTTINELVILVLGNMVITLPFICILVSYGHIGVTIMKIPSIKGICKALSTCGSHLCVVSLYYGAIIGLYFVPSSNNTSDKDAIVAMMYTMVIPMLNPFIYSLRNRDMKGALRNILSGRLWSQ
How it was run: (§1)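 Transient luciferase assays in mammalian cell lines were common, though methods varied by source. The values come from published papers and their supplementary material, with extra details from the original authors when needed. Responsive refers to a measured signal the original authors judged statistically different from baseline, and non-responsive (inactive) to the remainder.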

[2] = biological target: T2, UniProt Q8VGU3
T2 sequence (whole entry): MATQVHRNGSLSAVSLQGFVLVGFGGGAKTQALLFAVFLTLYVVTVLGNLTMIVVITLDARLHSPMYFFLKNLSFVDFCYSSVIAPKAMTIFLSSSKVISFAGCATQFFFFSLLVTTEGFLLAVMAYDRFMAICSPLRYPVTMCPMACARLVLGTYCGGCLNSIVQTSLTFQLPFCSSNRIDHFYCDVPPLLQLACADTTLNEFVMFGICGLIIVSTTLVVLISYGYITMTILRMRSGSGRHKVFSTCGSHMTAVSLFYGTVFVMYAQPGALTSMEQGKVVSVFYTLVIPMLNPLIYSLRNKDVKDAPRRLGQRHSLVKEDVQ
How it was run: as §1

[3] = biological target: T3, UniProt Q8VGV7
T3 sequence (whole entry): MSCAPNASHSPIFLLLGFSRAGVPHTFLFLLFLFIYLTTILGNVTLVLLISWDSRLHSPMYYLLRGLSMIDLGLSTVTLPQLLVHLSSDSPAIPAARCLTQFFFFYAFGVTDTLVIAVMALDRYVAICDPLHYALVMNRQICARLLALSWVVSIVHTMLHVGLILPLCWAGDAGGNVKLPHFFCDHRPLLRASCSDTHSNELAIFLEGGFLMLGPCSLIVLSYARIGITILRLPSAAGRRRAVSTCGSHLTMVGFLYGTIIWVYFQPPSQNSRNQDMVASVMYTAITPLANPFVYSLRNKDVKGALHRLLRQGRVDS
How it was run: as §1

[4] = biological target: T4, UniProt Q8VGX3
T4 sequence (whole entry): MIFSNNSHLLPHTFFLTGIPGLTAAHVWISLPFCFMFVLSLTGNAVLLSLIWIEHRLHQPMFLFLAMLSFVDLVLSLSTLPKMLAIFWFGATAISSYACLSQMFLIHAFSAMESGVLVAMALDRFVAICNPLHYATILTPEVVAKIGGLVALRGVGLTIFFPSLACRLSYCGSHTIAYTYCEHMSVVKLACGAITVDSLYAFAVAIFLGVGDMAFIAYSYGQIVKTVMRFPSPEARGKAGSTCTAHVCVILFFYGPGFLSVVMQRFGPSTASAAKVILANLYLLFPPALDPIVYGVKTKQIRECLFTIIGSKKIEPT
How it was run: as §1

[5] = biological target: T5, UniProt Q8VGX5
T5 sequence (whole entry): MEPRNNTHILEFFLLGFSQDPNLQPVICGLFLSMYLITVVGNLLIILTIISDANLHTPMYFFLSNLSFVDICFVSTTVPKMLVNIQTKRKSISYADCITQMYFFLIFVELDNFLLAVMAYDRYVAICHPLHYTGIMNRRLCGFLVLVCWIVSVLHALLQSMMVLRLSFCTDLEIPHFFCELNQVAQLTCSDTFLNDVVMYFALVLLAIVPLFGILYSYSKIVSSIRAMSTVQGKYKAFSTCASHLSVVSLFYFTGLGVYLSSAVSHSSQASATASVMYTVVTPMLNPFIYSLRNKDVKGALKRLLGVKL
How it was run: as §1

[6] = biological target: T6, UniProt Q8VGZ2
T6 sequence (whole entry): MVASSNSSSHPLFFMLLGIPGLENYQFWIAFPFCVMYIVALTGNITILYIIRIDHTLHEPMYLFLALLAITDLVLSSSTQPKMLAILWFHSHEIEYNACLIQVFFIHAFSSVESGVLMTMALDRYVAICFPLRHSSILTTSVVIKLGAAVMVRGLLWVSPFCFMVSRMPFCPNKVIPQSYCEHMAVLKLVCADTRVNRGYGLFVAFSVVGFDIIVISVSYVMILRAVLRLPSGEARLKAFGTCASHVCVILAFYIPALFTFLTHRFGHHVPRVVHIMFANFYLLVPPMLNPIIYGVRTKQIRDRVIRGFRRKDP
How it was run: as §1

[7] = biological target: T7, UniProt Q8VGZ7
T7 sequence (whole entry): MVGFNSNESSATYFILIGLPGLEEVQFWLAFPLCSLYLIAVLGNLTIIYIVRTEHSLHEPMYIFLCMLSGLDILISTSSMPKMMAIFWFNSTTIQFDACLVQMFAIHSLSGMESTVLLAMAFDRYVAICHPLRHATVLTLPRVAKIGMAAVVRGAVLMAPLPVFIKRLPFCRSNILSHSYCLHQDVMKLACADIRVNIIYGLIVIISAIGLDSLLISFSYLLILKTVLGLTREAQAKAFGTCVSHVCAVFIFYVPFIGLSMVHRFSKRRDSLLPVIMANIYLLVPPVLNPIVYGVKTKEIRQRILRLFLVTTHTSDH
How it was run: as §1

[8] = biological target: T8, UniProt Q8VH16
T8 sequence (whole entry): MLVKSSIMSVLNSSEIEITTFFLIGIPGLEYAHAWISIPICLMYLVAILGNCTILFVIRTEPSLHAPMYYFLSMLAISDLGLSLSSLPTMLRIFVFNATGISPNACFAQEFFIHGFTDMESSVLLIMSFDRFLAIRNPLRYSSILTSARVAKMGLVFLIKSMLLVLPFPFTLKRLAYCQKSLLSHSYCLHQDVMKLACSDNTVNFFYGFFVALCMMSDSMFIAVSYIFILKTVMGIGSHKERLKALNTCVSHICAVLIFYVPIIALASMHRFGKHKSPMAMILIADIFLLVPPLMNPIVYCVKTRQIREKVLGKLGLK
How it was run: as §1

[9] = biological target: T9, UniProt Q8VH20
T9 sequence (whole entry): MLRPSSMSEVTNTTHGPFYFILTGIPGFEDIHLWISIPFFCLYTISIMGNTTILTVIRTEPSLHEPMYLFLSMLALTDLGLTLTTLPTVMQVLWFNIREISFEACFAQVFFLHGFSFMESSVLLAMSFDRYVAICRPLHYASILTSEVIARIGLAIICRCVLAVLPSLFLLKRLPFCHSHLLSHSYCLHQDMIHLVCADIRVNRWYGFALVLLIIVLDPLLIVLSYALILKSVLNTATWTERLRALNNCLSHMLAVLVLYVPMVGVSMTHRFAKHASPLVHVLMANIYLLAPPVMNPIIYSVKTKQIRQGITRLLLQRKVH
How it was run: as §1

Measured: odorant receptor agonist call

O=Cc1ccc2c(c1)OCO2
active: [5]
inactive: all other assays above

CCCCC(Br)C(=O)O (stereo unspecified)
active: [9]
inactive: all other assays above

CCCCCCC(Br)C(=O)O (stereo unspecified)
active: [9]
inactive: all other assays above

CC(C=O)Cc1ccc2c(c1)OCO2 (stereo unspecified)
active: [5]
inactive: all other assays above
